N-glyco inh: N-linked glycosylation inhibition; D54 ERlucT glycosylation luciferase reporter, 24 h; percent of 100 nM tunicamycin response; reporter increase, % at 12.5 µM; 360,000 tested, 0.23% active; AID 588692;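 active means mean luciferase reporter signal, scaled so untreated is 0 and the glycosylation-blocking control 100, at or above a set limit in every replicate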;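 further: luciferase carries N-glycosylation sites so blocking glycosylation raises the light; 0% = median of neutral control wells and 100% = median of 100 nM tunicamycin wells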
HIV Env fusion: blocks HIV Env-driven cell-cell fusion; HeLa-JRFL Env/CEM21 cell fusion, luciferase; inhibition, % at 12.3 µM; 360,000 tested, 1.1% active; AID 651610;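 active means mean replicate inhibition score of at least 50 and every replicate individually at or above 50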;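 further: 0% = plate neutral controls and 100% = maraviroc near 300 nM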
MLL AF4-AF9 inh: blocks AF4 peptide binding to human AF9; AlphaScreen, biotin-AF4 peptide binding to FLAG-AF9; inhibition, % at 10 µM; P42568; 350,000 tested, 0.47% active; AID 651704;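 active means every replicate reaching a set inhibition limit, whatever the replicate mean, cut at about 25% in these data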;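 further: 0% = plate neutral control median and 100% = total signal loss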
Target sequence (P42568 whole entry, looked up): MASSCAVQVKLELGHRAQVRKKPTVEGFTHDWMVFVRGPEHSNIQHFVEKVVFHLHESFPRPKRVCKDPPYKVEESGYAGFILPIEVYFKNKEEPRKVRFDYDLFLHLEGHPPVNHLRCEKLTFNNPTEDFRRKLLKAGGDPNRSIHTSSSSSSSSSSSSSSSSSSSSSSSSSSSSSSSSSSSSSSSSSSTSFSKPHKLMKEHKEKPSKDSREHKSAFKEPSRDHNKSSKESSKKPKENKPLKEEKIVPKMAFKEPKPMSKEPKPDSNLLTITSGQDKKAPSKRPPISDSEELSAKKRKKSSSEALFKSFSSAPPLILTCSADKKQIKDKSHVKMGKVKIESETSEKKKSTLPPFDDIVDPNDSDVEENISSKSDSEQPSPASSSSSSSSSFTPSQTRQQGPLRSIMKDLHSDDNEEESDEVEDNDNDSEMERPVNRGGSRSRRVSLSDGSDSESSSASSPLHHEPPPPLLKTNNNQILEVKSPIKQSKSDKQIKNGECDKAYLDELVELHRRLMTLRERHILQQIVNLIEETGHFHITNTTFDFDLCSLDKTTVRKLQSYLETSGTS
PAX8 reporter: inhibitors of PAX8 transcriptional activity in RMG-I cells; RMG-I TPO-luciferase reporter, SteadyGlo, 24 h; inhibition, % at 12.6 µM; 360,000 tested, 1.2% active;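 active means mean replicate inhibition at least 60% with every replicate also reaching 60%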;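 further: luciferase light reporting Pax8 driven TPO promoter activity; plate controls were median of neutral control wells for no effect and mitoxantrone controls for full effect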
EWS-Fli block: blocks EWS/Fli oncoprotein-driven transcription | A673 NR0B1-luciferase reporter, viability-normalised | inhibition, % at 12.6 µM | 350,000 tested, 0.67% active;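 active means mean inhibition of at least 50% after viability correction, with every replicate also passing that limit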;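 further: firefly luciferase signal divided by Alamar Blue viability fluorescence both relative to DMSO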
FN deposit inh: fibronectin deposition inhibition; AH1F fibroblasts, Alexa488-fibronectin deposition fluorescence, overnight; inhibition, % at 12.6 µM; 350,000 tested, 0.086% active; AID 743247;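 active means mean inhibition across replicates of 30% or more, regardless of how many single replicates reach that level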;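 further: positive control wells lacked labelled fibronectin entirely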
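material = AH1F fibroblast monolayer depositing Alexa488-labelled fibronectin into matrix | amount = 10000 AH1F cells/well | buffer or medium = DMEM plus 2% serum, read in PBS | incubation = 1 h cell adhesion before compound, then overnight fibronectin incubation | detection = fluorescence at 485 nm excitation, 525 nm emission | evaluation = percent inhibition as loss of matrix-bound fibronectin fluorescence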
DNA binding: binds DNA displacing acridine orange | shares compounds with EWS-Fli block | salmon sperm DNA acridine orange fluorescence polarization | AC35, µM (top dose mostly 68 µM), inactives show at the highest dose activity change, negative = DNA binding | 640 tested, 2% active | AID 720586;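 active means fitted curve reaches a 35% signal fall AC35 below twice the sample's top valid tested dose, actives reach about 48 µM in these data; inactive means the rest, including activity in the rising direction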;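 further: lower polarization ratio signals compound binding to DNA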
The depositor's hits bear a star; [ ] = remark or other dose. Compounds with a hit are over-represented: about 2.5% of the library has one in this group of screens.

CC(NC(=O)c1ccco1)c1nc(-c2ccc(C(C)(C)C)cc2)no1 (stereo not drawn) was read as N-glyco inh -4, HIV Env fusion -8, MLL AF4-AF9 inh 0, PAX8 reporter -38, EWS-Fli block 78*, FN deposit inh -5 and DNA binding -22%.
Screening CCOc1ccc(-c2noc(CCC(=O)O)n2)cc1 returned N-glyco inh 0, HIV Env fusion 53, MLL AF4-AF9 inh -1, PAX8 reporter -22, EWS-Fli block 54*, FN deposit inh -2 and DNA binding -5%.
Screening O=c1c(Cl)cc(Cl)nn1-c1ccccc1 returned N-glyco inh 7, HIV Env fusion -44, MLL AF4-AF9 inh -4, PAX8 reporter 88*, EWS-Fli block 64*, FN deposit inh 14 and DNA binding 1%.
`CN(C)c1ncnc2c1ccn2C1OC(CO)C(O)C1O` (stereo not drawn) gave N-glyco inh -18, HIV Env fusion 77*, MLL AF4-AF9 inh 2, PAX8 reporter inconclusive, EWS-Fli block 63*, FN deposit inh 17 and DNA binding 14%.
`C[C@@H]1CN([C@@H](C)CO)S(=O)(=O)c2ccc(C#CCN(C)C)cc2O[C@@H]1CN(C)Cc1ccncc1` gave MLL AF4-AF9 inh 1, PAX8 reporter -7, EWS-Fli block 53* and DNA binding -7%.
`CC(C)c1ccccc1NC(=O)COC(=O)CCN1C(=O)/C(=C\C=C\c2ccccc2)SC1=S` gave N-glyco inh 1, HIV Env fusion 11, MLL AF4-AF9 inh 0, PAX8 reporter 26, EWS-Fli block 62*, FN deposit inh -7 and DNA binding -10%.
Screening CC(=O)N1CC2(C1)[C@@H](c1ccc(-c3cccc(F)c3)cc1)[C@@H](CO)N2CC1CCCC1 returned MLL AF4-AF9 inh 1 and EWS-Fli block -4.
`Fc1ccc2cnc(-c3ccccc3)c(-c3cc(C(F)(F)F)cc(C(F)(F)F)c3)c2c1` gave N-glyco inh -4, HIV Env fusion 34, MLL AF4-AF9 inh -3, PAX8 reporter 5, EWS-Fli block -2 and FN deposit inh -3.
Screening Cc1ccc(/C=C/C(=O)N2CCN(S(=O)(=O)c3c(C)c(C)cc(C)c3C)CC2)o1 returned N-glyco inh 5, HIV Env fusion -16, MLL AF4-AF9 inh -10, PAX8 reporter 15, EWS-Fli block 85* and DNA binding 0%.
O=C(Nc1cccc(S(=O)(=O)N2CCCC2)c1)c1ccc(Cl)nc1 was read as N-glyco inh 11, HIV Env fusion 28, MLL AF4-AF9 inh -1, EWS-Fli block 51*, FN deposit inh 5 and DNA binding -11%.
`CNC[C@H](CC1CCCCC1)NC[C@H](CO)NCCc1cccc(C(F)(F)F)c1` gave N-glyco inh -9, HIV Env fusion 4, MLL AF4-AF9 inh 12, PAX8 reporter 72*, EWS-Fli block 61*, FN deposit inh 1 and DNA binding -8%.
Screening O=C(COC(=O)CCN1C(=O)/C(=C\C=C\c2ccccc2)SC1=S)Nc1ccc(Br)cc1 returned N-glyco inh -1, HIV Env fusion 34, MLL AF4-AF9 inh -1, PAX8 reporter -15, EWS-Fli block 40 and FN deposit inh 10.
COc1ccc(OC)c(/C=C/c2ccnc3ccccc23)c1 was read as N-glyco inh 11, HIV Env fusion 24, MLL AF4-AF9 inh 2, PAX8 reporter 33, EWS-Fli block 70*, FN deposit inh -1 and DNA binding -14%.
CN1C(=O)c2cc(NC(=O)c3ccc(Cl)cc3)ccc2OC[C@@H]2O[C@@H](CC(=O)NCc3cccc(F)c3)CC[C@H]21 was read as MLL AF4-AF9 inh 0, PAX8 reporter 33, EWS-Fli block 61*, FN deposit inh 25 and DNA binding 6%.
`CC1(C(=O)NCc2ccco2)Cc2c(-c3cccc(C(N)=O)c3)ccnc2O1` (stereo not drawn) gave N-glyco inh 38*, HIV Env fusion 13, MLL AF4-AF9 inh 0, EWS-Fli block 53*, FN deposit inh 20 and DNA binding -11%.
For COc1cc(-c2cc(NC=O)c3ncc(-c4cccc(C(=O)N(C)C)c4)n3c2)cc(OC)c1OC the results were N-glyco inh 4, HIV Env fusion 18, MLL AF4-AF9 inh 1, PAX8 reporter 30, EWS-Fli block 19 and FN deposit inh 5.
For O=C(C[C@H]1CC[C@H](NC(=O)c2ccncc2)[C@@H](CO)O1)Nc1ccccc1 the results were HIV Env fusion -32[16.7 µM], MLL AF4-AF9 inh -1, PAX8 reporter 2, EWS-Fli block -3 and FN deposit inh 6.
O=C1/C(=C/c2ccccc2F)SC(=S)N1CCC(=O)N1CCCCC1CCO (stereo not drawn) was read as N-glyco inh -1, HIV Env fusion -5, MLL AF4-AF9 inh 7, PAX8 reporter 45 and FN deposit inh 1.
`C[C@H](CO)N1C[C@H](C)[C@H](CN(C)Cc2ccccc2)Oc2ccc(NC(=O)CCCCCC(=O)Nc3ccccc3N)cc2CC1=O` gave HIV Env fusion 4[16.7 µM], MLL AF4-AF9 inh 1, PAX8 reporter 11, EWS-Fli block 56* and DNA binding -9%.
`COc1ccc(S(=O)(=O)Nc2ccc3c(c2)C(=O)N([C@H](C)CO)C[C@@H](C)[C@@H](CN(C)CC2CCCCC2)OCCCC[C@H](C)O3)cc1` gave HIV Env fusion -13[16.7 µM], PAX8 reporter 17, EWS-Fli block 56* and DNA binding -12%.
Screening C[C@@H]1CN([C@@H](C)CO)C(=O)c2cc(N(C)C)ccc2O[C@H]1CN(C)Cc1ccc(Cl)c(Cl)c1 returned HIV Env fusion 8[16.7 µM], MLL AF4-AF9 inh 11, PAX8 reporter 11, EWS-Fli block 4 and FN deposit inh -13.
c1cnc2ccc(C(c3nnnn3C3CCCCC3)N3CCN(C4CCCCC4)CC3)cc2c1 (stereo not drawn) was read as N-glyco inh -7, HIV Env fusion -33, PAX8 reporter -7 and FN deposit inh 3.
COc1ccc(NC(=O)Nc2ccc3c(c2)CC(=O)N([C@H](C)CO)C[C@@H](C)[C@@H](CN(C)Cc2ccc(C(=O)O)cc2)O3)cc1 was read as HIV Env fusion -6[16.7 µM], MLL AF4-AF9 inh -1 and EWS-Fli block -9.
`CCCN1C[C@H](C)[C@@H](OC)CN(C)C(=O)c2ccc(NS(=O)(=O)c3ccccc3)cc2OC[C@H]1C` gave HIV Env fusion -2[16.7 µM], MLL AF4-AF9 inh -4, EWS-Fli block 6 and FN deposit inh 2.
Screening O=C(Nc1ccc(NC(=O)c2cc3ccccc3o2)cc1)c1ccc2c(c1)OCCO2 returned N-glyco inh -2, HIV Env fusion 27, MLL AF4-AF9 inh -5, PAX8 reporter -1, EWS-Fli block 58*, FN deposit inh 3 and DNA binding -2%.
Screening Cc1noc(C)c1NC(=O)N(C)C[C@H]1OCCCC[C@H](C)Oc2ccc(NS(C)(=O)=O)cc2C(=O)N([C@H](C)CO)C[C@@H]1C returned HIV Env fusion 3[16.7 µM], PAX8 reporter -11 and EWS-Fli block -3.

Source: PubChem (Broad Institute)
